Calls of active or inactive are those of the source.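 How the source made its calls: active means duplicate-averaged activation above buffer control mean plus 5 SD of those controls; inactive means the rest.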
assay: thallium flux activation in parental CHO cells, counter-screen for KCNQ1 potentiator project (AID 493006); conditions: parental CHO-K1 cells, FluxOR thallium flux, at 10 µM; active compounds read high;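 on activation: fluorescence ratio of max minus min over baseline after K+ and Tl+ depolarization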
Summary of the method: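 Assay system: parental CHO-K1 cells lacking KCNQ1, loaded with FluxOR thallium dye; timing: dye 90 min RT, compound 20 min RT; signal: kinetic thallium-flux fluorescence; repeats: duplicate wells per compound, percent values averaged; benchmarks: buffer and R-L3 controls; reagent: Potassium/thallium depolarization pulse; read-out: fluorescence change ratio scaled 0% buffer, 100% R-L3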

| SMILES | activation | outcome |
| --- | --- | --- |
| Cc1cc(NC(=O)CSc2nc(C3CC3)nc3sc(C)c(C)c23)no1 | 148% (active) |  |
| CC(=O)Nc1c2c(nn1-c1ccc(C)cc1)CS(=O)(=O)C2 |  | inactive |
| CCCNC(=O)C(=O)N/N=C/c1cccs1 |  | inactive |
| O=c1c(O)c(-c2ccc3c(c2)OCO3)oc2ccccc12 |  | inactive |
| Cc1ccc(C(=O)CC(=O)c2cccc(F)c2)c(O)c1 | 156% (active) |  |
| CN1C(=O)C2(Oc3ccccc3C3CC(c4ccccc4)=NN32)c2ccccc21 (stereo not given) |  | inactive |
| Cc1nnc(SCC(=O)N(Cc2ccccc2)C(C)C)n1-c1ccccc1 |  | inactive |
| O=C(NC(=S)N1CCc2ccccc21)c1ccccc1Br | 537% (active) |  |
| Cc1[nH]c(-c2ccccn2)nc(=S)c1Cl | 244% (active) |  |
| O=C1NN(c2ccccc2)C(=O)/C1=C\c1cccc(OC(=O)c2cccs2)c1 | 187% (active) |  |
| CC(C)C1=NN(C(=O)c2ccccc2)C(O)(C(C)(C)C)C1 (stereo not given) |  | inactive |
| Cc1ccc(-n2ncc3c(SCC(=O)NNC(=O)c4ccco4)ncnc32)cc1 |  | inactive |
| COC(=O)[C@@H]1CCCN1C(=O)CCc1nnc(CCC2CCCCC2)o1 |  | inactive |
| CCOc1ccc(C(=O)C(CCC(CN(C)C)C(=O)c2ccc(OCC)cc2)CN(C)C)cc1 (stereo not given) |  | inactive |
| O=C(Nc1nccs1)c1ccc(-c2ccc(F)c(Cl)c2)o1 |  | inactive |
| O=[N+]([O-])c1cc(CN2CCCC2)ccc1Sc1ccc(Cl)cc1 |  | inactive |
| Nc1nc(COc2ccccc2C=O)nc(Nc2ccccc2)n1 |  | inactive |
| O=c1c2ccccc2nc(-c2cccc(Cl)c2)n1O | 358% (active) |  |
| COc1ccc(C(=O)NNC(=O)C(=O)NC2CCCCC2)cc1 |  | inactive |
| O=C(NN=C1CCCCCC1)c1cc(-c2ccccc2)nc2ccccc12 |  | inactive |

| SMILES | activation | outcome |
| --- | --- | --- |
| Cc1ccc(C(=O)NCCC(=O)NCc2cc(=O)n(C)c(=O)n2C)cc1 |  | inactive |
| CC(C)c1nc2n[nH]c(N)c2c2c1CSC(C)(C)C2 |  | inactive |
| COCCN(C(=O)COC(=O)/C=C/c1cccs1)c1c(N)n(Cc2ccccc2)c(=O)[nH]c1=O |  | inactive |
| N#C/C(=C\c1ccc(-c2ccccc2Cl)o1)C(=O)Nc1nc2ccccc2s1 |  | inactive |
| CSC(=S)N/N=C/c1ccc(N(C)C)cc1 |  | inactive |
| Cc1ccc(C(=O)COC(=O)COc2ccccc2C)cc1 |  | inactive |
| O=c1c2cc(Cl)ccc2nc(-c2ccccc2)n1O | 298% (active) |  |
| OC(c1ccccc1)c1cccnc1 (stereo not given) | 146% (active) |  |
| CCCn1c(=S)[nH]c2sc3c(c2c1=O)CCCC3 | 418% (active) |  |
| Fc1ccccc1/C=N/NC(=S)Nc1ccc(Cl)cc1Cl |  | inactive |
| CCCCOC(=O)c1cc(C)nc2ccc(Br)cc12 | 306% (active) |  |
| COC(=O)C1SCC2C(=O)N(Cc3ccc(F)cc3)CC(=O)N21 (stereo not given) |  | inactive |
| CCCOc1ccc(CN(CCC#N)C(=S)NC(=O)c2ccccc2)cc1 | 288% (active) |  |
| CCN(C(=O)COC(=O)c1ccccc1Nc1cccc(C)c1C)C1CCS(=O)(=O)C1 (stereo not given) |  | inactive |
| COc1ccc(N2CCN(C(=O)COC(=O)/C=C/c3ccc(OC(F)F)cc3)CC2)cc1 | 178% (active) |  |
| Clc1ccc(C(c2ccccc2)N2CCNCC2)cc1 (stereo not given) |  | inactive |
| CCOC(=O)CSc1nc2ccccc2c(=O)n1-c1ccc(C)cn1 |  | inactive |
| Cc1cc(C)c(NC(=O)CN2C(=O)NC3(CCCc4ccccc43)C2=O)c(Cl)c1 (stereo not given) |  | inactive |
| O=C(c1ccccc1[N+](=O)[O-])N1CCN(c2ccc(N3CCOCC3)nn2)CC1 |  | inactive |
| COc1ccc(-c2csc(N(CCCN(C)C)C(=O)c3ccccc3Cl)n2)cc1 |  | inactive |
